Among the data in ChEMBL document CHEMBL2375318, “Design, synthesis and antimicrobial activity of novel benzothiazole analogs” (Eur J Med Chem, 2013) are MIC and hemolysis values, retold here.

Each structure is given as a SMILES string. ≈ marks a conversion by molar mass, not a printed value.

The subject of one series is Aspergillus fumigatus. The series is described as follows: Antimicrobial activity against Aspergillus fumigatus clinical isolate after 18 to 24 hrs by micro-dilution method. It counts as functional. In short, it runs like this:
(§1)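 Broth micro-dilution MIC, fungi. Fresh broth cultures were made in normal saline. Compounds were serially diluted in microtiter plates across 8 concentrations, 100 down to 0.78. Standardized inoculum was 1–2 × 10^7 cfu/ml. Medium was Sabouraud dextrose pH 7.3 ± 0.2. Plates were incubated aerobically at 37 °C for 18–24 h. MIC is the lowest concentration with no visible growth or turbidity versus control. Fluconazole was the reference.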
A general note: In broth dilution the organism is exposed to a series of concentrations in liquid medium.

The next series concerns Aspergillus niger. Put plainly: Antimicrobial activity against Aspergillus niger clinical isolate after 18 to 24 hrs by micro-dilution method. In kind it is functional. In short, it runs like this:
as §1

The subject of a further series is Cryptococcus neoformans. Put plainly: Antifungal activity against Cryptococcus neoformans clinical isolate after 18 to 24 hrs by micro-dilution method. It counts as functional. Summed up:
as §1

Another series concerns Pichia kudriavzevii. Put plainly: Antifungal activity against Candida krusei ATCC 6258 after 18 to 24 hrs by micro-dilution method. In kind it is functional. Summed up: as §1
Series [1] has as its system Candida albicans. The series is described as follows: Antifungal activity against Candida albicans ATCC 90028 after 18 to 24 hrs by micro-dilution metho. It counts as functional. Summed up:
as §1

For series [2], the system named is Candida albicans. The series is described as follows: Antifungal activity against Candida albicans clinical isolate after 18 to 24 hrs by micro-dilution method. In kind it is functional. Summed up:
as §1

The next series has as its system Candida tropicalis. Put plainly: Antifungal activity against Candida tropicalis ATCC 750 after 18 to 24 hrs by micro-dilution method. In kind it is functional. In short, it runs like this: as §1
The subject of a further series is Shigella boydii. Put plainly: Antimicrobial activity against Shigella boydii clinical isolate after 18 to 24 hrs by micro-dilution method. It counts as functional.
Series [3] in a line: Cytotoxicity against human RBC assessed as hemolytic activity at 100 uM after 1 hr by spectophotometry. It counts as cell-based, Erythrocyte. The note with it: red blood cells (RBC), read-out: Activity. Summed up:
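Hemolysis, fresh human blood. RBCs were washed three times in PBS (spun 3000 rpm, 7 min, room temperature) and adjusted to 5×10^8 cells/ml. Cell suspension was added to buffer holding 100 μM compound in 1% v/v DMSO/PBS. Controls were 1% DMSO/PBS and sterile water. Samples were shaken at 37 °C for 1 h, spun at 1300 rpm for 5 min, and supernatant absorbance read at 540 nm.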

The next series relates to Pseudomonas aeruginosa. The series is described as follows: Antimicrobial activity against Pseudomonas aeruginosa ATCC 27893 after 18 to 24 hrs by micro-dilution method. In kind it is functional.
The test system of the next series is Klebsiella pneumoniae. Put plainly: Antimicrobial activity against Klebsiella pneumoniae clinical isolate after 18 to 24 hrs by micro-dilution method. It counts as functional.
The subject of the next series is Escherichia coli. Put plainly: Antimicrobial activity against Escherichia coli ATCC 35218 after 18 to 24 hrs by micro-dilution method. In kind it is functional.
For another series, the system named is Salmonella typhi. The series is described as follows: Antimicrobial activity against Salmonella typhi MTCC 3216 after 18 to 24 hrs by micro-dilution method. In kind it is functional, Salmonella enterica subsp. enterica serovar Typhi. The conditions noted are these: Salmonella enterica. Summed up: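 Broth microdilution with twofold serial dilutions from 100 down to 0.78, eight concentrations. Fresh cultures were made up in normal saline, and 0.1 ml of standardized inoculum (1–2 × 10^7 cfu/ml) was added per well. Plates were incubated aerobically at 37 °C for 18–24 h on Mueller-Hinton agar/Luria broth. MIC was the lowest concentration with no visible turbidity compared with the control.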

In another series the test system is Enterococcus faecalis. The series is described as follows: Antimicrobial activity against Enterococcus faecalis clinical isolate after 18 to 24 hrs by micro-dilution method. It counts as functional.
A further series relates to Staphylococcus aureus. The series is described as follows: Antimicrobial activity against Staphylococcus aureus ATCC 25323 after 18 to 24 hrs by micro-dilution method. In kind it is functional.

`Fc1cccc(-n2cc(CN(Cc3cn(-c4cccc(F)c4)nn3)c3nc4ccccc4s3)nn2)c1`: the minimum inhibitory concentration (MIC) in the series with Aspergillus fumigatus, in the series with Aspergillus niger, with Cryptococcus neoformans, against Pichia kudriavzevii, against Candida albicans [1] and with Candida albicans [2] was above 100 µg/mL each time. Besides, the MIC in the series on Candida tropicalis, with Shigella boydii, in the series with Pseudomonas aeruginosa, in the series on Klebsiella pneumoniae, with Escherichia coli and in the series on Salmonella typhi was above 100 µg/mL in each case. Moreover, the MIC in the series on Enterococcus faecalis and in the series with Staphylococcus aureus was above 100 µg/mL each time. In addition, the hemolysis at 1 h, 100 µM in series [3] was determined as 29.8%.
Take `COc1cc(-n2cc(CN(Cc3cn(-c4cc(OC)c(OC)c(OC)c4)nn3)c3nc4ccccc4s3)nn2)cc(OC)c1OC`: the MIC in the series on Aspergillus fumigatus was above 100 µg/mL; against Aspergillus niger it was above 100 µg/mL; in the series with Cryptococcus neoformans, above 100 µg/mL; in the series on Pichia kudriavzevii it was 6.25 µg/mL (≈ 9.69 µM); in the series on Candida albicans [1] it was above 100 µg/mL; with Candida albicans [2], above 100 µg/mL. Besides, the MIC with Candida tropicalis, against Shigella boydii, against Pseudomonas aeruginosa, in the series with Klebsiella pneumoniae, in the series with Escherichia coli and with Salmonella typhi was above 100 µg/mL in each case. The MIC against Enterococcus faecalis and against Staphylococcus aureus was above 100 µg/mL throughout. The hemolysis at 1 h, 100 µM in series [3] was determined as 36.6%.
Turning to `Cc1cc(C)cc(-n2cc(CN(Cc3cn(-c4cc(C)cc(C)c4)nn3)c3nc4ccccc4s3)nn2)c1`, the MIC against Aspergillus fumigatus was 12.5 µg/mL (≈ 24 µM); against Aspergillus niger it was 12.5 µg/mL (≈ 24 µM); in the series with Cryptococcus neoformans, 3.12 µg/mL (≈ 5.99 µM); in the series with Pichia kudriavzevii, above 100 µg/mL; against Candida albicans [1] it was 3.12 µg/mL (≈ 5.99 µM); with Candida albicans [2] it was 12.5 µg/mL (≈ 24 µM). Besides, the MIC in the series on Candida tropicalis is 12.5 µg/mL (≈ 24 µM); in the series on Shigella boydii, 100 µg/mL (≈ 192 µM); against Pseudomonas aeruginosa it was above 100 µg/mL; in the series with Klebsiella pneumoniae, above 100 µg/mL; in the series on Escherichia coli it was 100 µg/mL (≈ 192 µM); with Salmonella typhi it was 100 µg/mL (≈ 192 µM). Further, the MIC was above 100 µg/mL against Enterococcus faecalis and 100 µg/mL (≈ 192 µM) in the series with Staphylococcus aureus. In series [3], the hemolysis at 1 h, 100 µM is 7.42%.
Regarding `Clc1ccccc1-n1cc(CN(Cc2cn(-c3ccccc3Cl)nn2)c2nc3ccccc3s2)nn1`, the MIC against Aspergillus fumigatus, against Aspergillus niger, in the series with Cryptococcus neoformans, in the series on Pichia kudriavzevii, in the series on Candida albicans [1] and in the series on Candida albicans [2] was above 100 µg/mL throughout. Besides, the MIC against Candida tropicalis is above 100 µg/mL; in the series on Shigella boydii, above 100 µg/mL; against Pseudomonas aeruginosa, 12.5 µg/mL (≈ 23.4 µM); in the series with Klebsiella pneumoniae, 50 µg/mL (≈ 93.7 µM); in the series with Escherichia coli, 12.5 µg/mL (≈ 23.4 µM); in the series on Salmonella typhi, 6.25 µg/mL (≈ 11.7 µM). Moreover, the MIC in the series on Enterococcus faecalis stood at 6.25 µg/mL (≈ 11.7 µM); against Staphylococcus aureus, 25 µg/mL (≈ 46.9 µM). The hemolysis at 1 h, 100 µM in series [3] came to 19.5%.

By MIC is commonly meant the smallest concentration in the dilution series that meets the test's criterion for growth inhibition. A low value points to inhibition by little substance.
